We go through 17 compounds from ChEMBL document CHEMBL1131448 (J Med Chem, 1998).

Some results are limits rather than exact numbers.

One assay relates to MCF7. Kind of assay: Antiproliferative activity measured against MCF-7-mdr cells. The class given is functional, cell-based. The settings on record: Homo sapiens. The method, boiled down:
(§1)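 Cells seeded 24 h before treatment (3000/well A427, MCF7mdr, K562adr; 1500/well PC-3) in DMEM with 10% heat-inactivated FCS, penicillin/streptomycin, 2 mM glutamine. Drug from DMSO (0.1% final) at 5 × 10^-13 to 1 × 10^-6 M final, 72 h exposure. Viability by WST-1 formazan colorimetry. Two experiments, eight determinations per concentration. IC50 by linear regression on linear part of sigmoid.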

Another assay deals with K562. The assay is described as follows: Antiproliferative activity measured against K562adr leukemia cells. Particulars: Homo sapiens. It counts as functional, cell-based. In outline: as §1
A further assay has as its system PC-3. Kind of assay: Antiproliferative activity measured against PC-3 human prostate adenocarcinoma. It counts as functional, cell-based. The settings on record: PC-3, Prostate gland. The method, boiled down:
as §1

Another assay deals with A-427. Kind of assay: Antiproliferative activity measured against A427 human lung carcinoma. It counts as functional, cell-based. The method, boiled down:
as §1

The test system of assay [1] is DNA topoisomerase 1 (Bos taurus). The assay is described as follows: Effect on Topo-I-mediated relaxation of supercoiled pUC19 plasmid DNA in calf thymus at 100 uM.
The test system of assay [2] is HT-29. The assay is described as follows: Antitumor activity was measured on HT-29 xenografts after 0.625 mg/kg ip dose. It counts as functional, Homo sapiens. The settings on record: route intraperitoneal. In outline:
(§2)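 Female NCr nu/nu athymic mice, 4-6 weeks old, given sc HT-29 cells (5 × 10^6/animal, left dorsum). Randomised at day 10 at about 175 mm³ mean tumour (5/treated group, 10 controls). Drug in DMSO (3%)/Tween 20 (2%)/0.9% NaCl given ip daily, 4 days on/3 off, ×3 (12 injections). Caliper volume (w²l)/2 three times weekly with body weight. T-C delay in days to reach 250% of starting volume.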

Assay [3] concerns HT-29. The assay is described as follows: Antitumor activity was measured on HT-29 xenografts after 1.25 mg/kg ip dose; td = ' toxic dose'. The arrangement: dose 1.25 mg/kg. Particulars: Homo sapiens. It counts as functional, organism-based. In outline:
as §2

The test system of assay [4] is HT-29. The assay is described as follows: Antitumor activity was measured on HT-29 xenografts after 0.625 mg/kg ip dose; toxic dose. It counts as functional, organism-based. The settings on record: Homo sapiens. Further details: dose 0.625 mg/kg. In outline:
as §2

Assay [5] has as its system HT-29. Kind of assay: Antitumor activity was measured on HT-29 xenografts after 0.16 mg/kg ip dose. It counts as functional, Homo sapiens. The settings on record: route intraperitoneal. The method, boiled down: as §2
In assay [6] the test system is HT-29. Kind of assay: Antitumor activity was measured on HT-29 xenografts after 0.32 mg/kg ip dose. The class given is functional, Homo sapiens. The settings on record: route intraperitoneal. In outline:
as §2

Assay [7] has as its system HT-29. The assay is described as follows: Antitumor activity was measured on HT-29 xenografts after 2.5 mg/kg ip dose; td =' toxic dose'. Further details: dose 2.5 mg/kg. It counts as functional, organism-based. The settings on record: Homo sapiens. The method, boiled down:
as §2

The subject of assay [8] is HT-29. The assay is described as follows: Antitumor activity was measured on HT-29 xenografts after 1.25 mg/kg ip dose. It counts as functional, Homo sapiens. Particulars: route intraperitoneal. The method, boiled down:
as §2

Assay [9] concerns HT-29. The assay is described as follows: Antitumor activity was measured on HT-29 xenografts after 0.625 mg/kg ip dose; td = 'toxic dose'. The arrangement: dose 0.625 mg/kg. The settings on record: Homo sapiens. It counts as functional, organism-based. In outline: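 Female NCr nu/nu athymic mice, 4-6 weeks old, bearing sc HT-29 tumours (5 × 10⁶ cells, left dorsal surface). Dosing began at about 175 mm³ (day 10), 5 mice per group and 10 controls. Drug given ip in DMSO (3%)/Tween 20 (2%)/0.9% NaCl, daily 4 days on/3 off, three cycles. Calipers three times weekly; T-C growth delay in days to reach 250% of starting volume.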

For orientation: IC50 means the concentration needed to halve the response being measured. A high value points to a need for much substance. Turning to `CC[C@@]1(O)C(=O)OCc2c1cc1n(c2=O)Cc2cc3c(CN(C)C)c(O)ccc3nc2-1` [TOPOTECAN], the 50% inhibitory concentration (IC50) with MCF7 is 420 nM; in the assay on K562 it was 1100 nM; with PC-3, 160 nM; in the assay on A-427, 49 nM.
The compound `CC[C@@]1(O)CC(=O)OCc2c1cc1n(c2=O)Cc2cc3ccccc3nc2-1` gave a Relaxed DNA in assay [1] of 45%.
With `CCC1(O)CC(=O)OCc2c1cc1n(c2=O)Cc2cc3cc(Cl)ccc3nc2-1` (stereo unspecified), the concentration for half-maximal inhibition (IC50) with MCF7 was 1.3 nM; with K562, 2.6 nM; in the assay with PC-3, 18 nM; in the assay with A-427, 0.36 nM. Also, in assay [1], the Relaxed DNA came out at 57%.
The corresponding values for `CCC1(O)CC(=O)OCc2c1cc1n(c2=O)Cc2cc3cc4c(cc3nc2-1)OCO4` (stereo unspecified) are 0.55 nM, 37 nM, under 0.001 nM, 0.62 nM and 58%.
With `COc1cc([C@@H]2c3cc4c(cc3[C@@H](O[C@@H]3O[C@@H]5CO[C@@H](C)O[C@H]5[C@H](O)[C@H]3O)[C@H]3COC(=O)[C@H]23)OCO4)cc(OC)c1O` [ETOPOSIDE], the IC50 is 67000 nM in the assay with MCF7 and 2300 nM with PC-3.
`CC[C@@]1(O)C(=O)OCc2c1cc1n(c2=O)Cc2cc3ccccc3nc2-1` [CAMPTOTHECIN]: the IC50 with MCF7 came to 3.1 nM; with K562, 57 nM; with PC-3, 57 nM; in the assay on A-427 it was 24 nM. Moreover, the Tumor growth delay is 4 days with HT-29 [2] and “Toxic” in the assay on HT-29 [3].
With `CCC1(O)CC(=O)OCc2c1cc1n(c2=O)Cc2cc3cc(C)c(F)cc3nc2-1` (stereo unspecified), the Tumor growth delay result in the assay on HT-29 [4] is “Toxic”; in the assay with HT-29 [5] it was 4 days; in the assay on HT-29 [6], 7 days. The IC50 was 0.01 nM with MCF7, 14 nM with K562, under 0.001 nM in the assay with PC-3 and 0.00081 nM with A-427. In assay [1], this compound gave a Relaxed DNA of 18%.
With `CCC1(O)CC(=O)OCc2c1cc1n(c2=O)Cc2cc3ccccc3nc2-1` (stereo unspecified), the IC50 with MCF7 was found to be 21 nM; in the assay with K562 it was 47 nM; in the assay with PC-3 it was 60 nM; with A-427, 12 nM. The Relaxed DNA in [1] stood at 60%.
For the compound `CCC1(O)CC(=O)OCc2c1cc1n(c2=O)Cc2cc3cc(F)ccc3nc2-1` (stereo unspecified), the IC50 in the assay with K562 came out at 63 nM; in the assay on PC-3, 0.58 nM; in the assay on A-427, 7.7 nM. In assay [1], the Relaxed DNA amounted to 47%.
For `CCC1(O)CC(=O)OCc2c1cc1n(c2=O)Cc2cc3cc(C)c(Cl)cc3nc2-1` (stereo unspecified), the IC50 in the assay with K562 stood at 2.9 nM; in the assay with PC-3 it was 3.6 nM; in the assay on A-427, 0.031 nM. Further, the Relaxed DNA in assay [1] stood at 59%.
As to `CCC1(O)CC(=O)OCc2c1cc1n(c2=O)Cc2cc3cc(F)c(Cl)cc3nc2-1` (stereo unspecified), the IC50 in the assay on MCF7 was determined as 1.7 nM; in the assay on K562 it was 20 nM; in the assay on PC-3 it was 12 nM; in the assay with A-427, 0.023 nM. The Tumor growth delay in the assay with HT-29 [2] is 2 days; in the assay with HT-29 [7], “Toxic dose”; in the assay on HT-29 [8], 7 days; in the assay with HT-29 [6] it was 1 days. Besides, the Relaxed DNA in assay [1] came to 61%.
Consider `COc1cccc2c1C(=O)c1c(O)c3c(c(O)c1C2=O)C[C@@](O)(C(=O)CO)C[C@@H]3O[C@H]1C[C@H](N)[C@H](O)[C@H](C)O1` [DOXORUBICIN], for which the IC50 with K562 amounted to 15000 nM; in the assay with PC-3 it was 390 nM.
Turning to `CCC1(O)CC(=O)OCc2c1cc1n(c2=O)Cc2cc3cc4c(cc3nc2-1)OCCO4` (stereo unspecified), the Relaxed DNA in assay [1] is 50%.
Take `CCC1(O)CC(=O)OCc2c1cc1n(c2=O)Cc2cc3cc(OC)c(F)cc3nc2-1` (stereo unspecified): the results for the Tumor growth delay entry with HT-29 [4], in the assay on HT-29 [5] and with HT-29 [6] were “Toxic”, 4 days and 12 days, respectively. Besides, the half-inhibitory concentration (IC50) in the assay on MCF7 is 2.2 nM; in the assay on K562, 18 nM; in the assay on PC-3 it was under 0.001 nM; with A-427, 0.0083 nM. The same compound gave a Relaxed DNA in [1] of 26%.
Regarding `CCC1(O)CC(=O)OCc2c1cc1n(c2=O)Cc2cc3cc(F)c(F)cc3nc2-1` (stereo unspecified), the IC50 in the assay with K562 worked out at 66 nM; in the assay on PC-3, 0.001 nM; with A-427 it was 0.1 nM. Further, the Tumor growth delay entry is “Toxic dose” in the assay on HT-29 [9], 8 days in the assay with HT-29 [5] and 25 days in the assay with HT-29 [6]. In assay [1], the Relaxed DNA is 56%.
Take `CCc1c2c(nc3ccccc13)-c1cc3c(c(=O)n1C2)COC(=O)CC3(O)CC` (stereo unspecified): the IC50 stood at 21 nM with MCF7, 33 nM in the assay on K562 and 28 nM in the assay with PC-3. The compound further registered a Relaxed DNA in [1] of 34%.
On to `CC[C@]1(O)CC(=O)OCc2c1cc1n(c2=O)Cc2cc3ccccc3nc2-1`, for which the Relaxed DNA in assay [1] came to 100%.
